From ChEMBL document CHEMBL5257027 (Eur J Med Chem, 2016)

Columns and labels:
HCT-15 [1] = experiment: Cytotoxicity against human HCT-15 cells; format: functional; details: read-out: LC50 (the source's name)
Procedure, shortened: (§1)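 Run in the US NCI 58-cell-line screen covering nine cancer types (leukemia, NSCLC, colon, CNS, melanoma, ovarian, renal, prostate, breast). Five-dose mode gave GI50, TGI and LC50 values for each cell line. In the single-dose pre-screen, % inhibition was taken as 100 minus growth percentage.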

[2] = tested on: Panel colon (Carcinoma cell lines); experiment: Antiproliferative activity against human Panel colon (7 Carcinoma cell lines) assessed as reduction in mean cell growth; format: functional
Procedure, shortened: (§2)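 NCI five-dose testing across the 58-line panel gives GI50, TGI and LC50 for each line. Subpanel lines report mean GI50 for each of the nine cancer types.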

[3] = molecular target: Serine/threonine-protein kinase B-raf (Homo sapiens) (UniProt P15056); experiment: Inhibition of B-RAF (unknown origin) at 10 uM using […] as substrate incubated for 40 mins in presence of [gamma33P]ATP by scintillation counting based hotspot kinase assay relative to control
Sequence of Serine/threonine-protein kinase B-raf (Homo sapiens) (P15056 whole entry): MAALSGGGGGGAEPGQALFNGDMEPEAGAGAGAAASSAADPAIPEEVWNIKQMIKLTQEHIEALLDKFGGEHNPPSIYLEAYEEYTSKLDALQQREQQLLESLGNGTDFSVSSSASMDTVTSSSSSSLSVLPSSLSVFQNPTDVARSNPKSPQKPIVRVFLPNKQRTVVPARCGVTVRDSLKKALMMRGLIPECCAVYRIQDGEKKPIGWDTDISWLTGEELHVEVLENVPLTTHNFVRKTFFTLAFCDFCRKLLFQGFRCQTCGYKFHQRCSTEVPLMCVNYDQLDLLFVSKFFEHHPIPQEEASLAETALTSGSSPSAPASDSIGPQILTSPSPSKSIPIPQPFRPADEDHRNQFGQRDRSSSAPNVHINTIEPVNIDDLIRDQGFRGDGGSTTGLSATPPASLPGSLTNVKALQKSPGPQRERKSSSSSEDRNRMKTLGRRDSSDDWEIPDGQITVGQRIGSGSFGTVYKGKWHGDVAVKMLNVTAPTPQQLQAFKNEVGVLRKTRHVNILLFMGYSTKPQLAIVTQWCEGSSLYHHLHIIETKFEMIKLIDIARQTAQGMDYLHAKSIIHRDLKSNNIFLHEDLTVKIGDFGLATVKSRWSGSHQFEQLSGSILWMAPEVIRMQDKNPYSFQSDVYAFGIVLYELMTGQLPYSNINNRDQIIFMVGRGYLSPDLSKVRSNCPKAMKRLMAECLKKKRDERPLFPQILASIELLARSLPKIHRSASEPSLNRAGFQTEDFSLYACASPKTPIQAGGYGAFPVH

HCT-15 [4] = experiment: Antiproliferative activity against human HCT-15 cells assessed as reduction in cell growth; format: functional; procedure, shortened: as §2
HOP-92 [5] = experiment: Antiproliferative activity against human HOP-92 cells assessed as total growth inhibition; format: functional; procedure, shortened: as §2
SNB-75 [6] = experiment: Antiproliferative activity against human SNB-75 cells assessed as reduction in cell growth; format: functional; procedure, shortened: as §2
[7] = tested on: Panel breast (Carcinoma cell lines); experiment: Antiproliferative activity against human Panel breast (6 Carcinoma cell lines) assessed as reduction in mean cell growth; format: functional; procedure, shortened: as §2
RXF 393 [8] = experiment: Cytotoxicity against human RXF 393 cells; format: functional; procedure, shortened: as §1
NCI/ADR-RES [9] = experiment: Cytotoxicity against human NCI/ADR-RES cells; format: functional; procedure, shortened: as §1
[10] = molecular target: Epidermal growth factor receptor (Homo sapiens) (UniProt P00533); experiment: Inhibition of EGFR (unknown origin) at 10 uM using […] as substrate incubated for 40 mins in presence of [gamma33P]ATP by scintillation counting based hotspot kinase assay relative to control
Sequence of Epidermal growth factor receptor (Homo sapiens) (P00533 whole entry): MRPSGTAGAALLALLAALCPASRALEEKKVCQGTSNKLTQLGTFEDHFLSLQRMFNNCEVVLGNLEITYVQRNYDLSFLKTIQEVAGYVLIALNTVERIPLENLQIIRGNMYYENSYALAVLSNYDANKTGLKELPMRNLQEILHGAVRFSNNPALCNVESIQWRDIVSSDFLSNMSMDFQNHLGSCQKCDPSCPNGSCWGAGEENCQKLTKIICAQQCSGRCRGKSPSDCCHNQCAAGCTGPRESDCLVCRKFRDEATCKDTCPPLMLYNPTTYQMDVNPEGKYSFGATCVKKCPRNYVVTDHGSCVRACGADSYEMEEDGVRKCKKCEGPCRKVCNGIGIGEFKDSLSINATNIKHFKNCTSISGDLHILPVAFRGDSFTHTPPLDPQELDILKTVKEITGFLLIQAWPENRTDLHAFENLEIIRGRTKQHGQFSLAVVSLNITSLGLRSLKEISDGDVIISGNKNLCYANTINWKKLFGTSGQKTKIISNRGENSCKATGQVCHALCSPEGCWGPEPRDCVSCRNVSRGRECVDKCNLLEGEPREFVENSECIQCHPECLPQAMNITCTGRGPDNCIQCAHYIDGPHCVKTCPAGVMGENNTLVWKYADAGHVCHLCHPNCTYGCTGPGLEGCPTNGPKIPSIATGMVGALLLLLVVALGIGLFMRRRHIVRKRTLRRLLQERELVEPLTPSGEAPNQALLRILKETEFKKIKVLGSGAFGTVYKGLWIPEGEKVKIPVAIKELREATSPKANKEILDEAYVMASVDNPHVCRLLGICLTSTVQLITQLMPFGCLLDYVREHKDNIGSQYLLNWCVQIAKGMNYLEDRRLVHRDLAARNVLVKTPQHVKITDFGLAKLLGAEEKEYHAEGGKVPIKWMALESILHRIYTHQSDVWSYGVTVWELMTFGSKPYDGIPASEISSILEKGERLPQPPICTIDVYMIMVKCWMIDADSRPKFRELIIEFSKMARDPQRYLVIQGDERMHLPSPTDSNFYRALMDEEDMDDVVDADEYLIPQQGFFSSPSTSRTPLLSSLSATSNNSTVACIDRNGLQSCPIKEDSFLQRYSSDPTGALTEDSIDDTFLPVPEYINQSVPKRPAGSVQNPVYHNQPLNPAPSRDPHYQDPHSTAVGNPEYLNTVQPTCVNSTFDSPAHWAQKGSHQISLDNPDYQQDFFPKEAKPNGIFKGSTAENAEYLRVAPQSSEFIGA

[11] = tested on: Serine/threonine-protein kinase B-raf (Homo sapiens), P15056 [V600E]; experiment: Inhibition of B-RAF V600E mutant (unknown origin) at 10 uM using […] as substrate incubated for 40 mins in presence of [gamma33P]ATP by scintillation counting based hotspot kinase assay relative to control
Sequence of Serine/threonine-protein kinase B-raf (Homo sapiens), P15056 [V600E] (P15056 whole entry V600E): as the sequence (P15056 whole entry) above, with V600E counted along it

RXF 393 [12] = experiment: Antiproliferative activity against human RXF 393 cells assessed as reduction in cell growth; format: functional; procedure, shortened: as §2
SK-MEL-5 [13] = experiment: Cytotoxicity against human SK-MEL-5 cells; format: functional; procedure, shortened: as §1
MDA-MB-468 [14] = experiment: Antiproliferative activity against human MDA-MB-468 cells assessed as reduction in cell growth; format: functional; procedure, shortened: as §2
[15] = Antiproliferative activity against human Panel non-small cell lung cancer (8 Carcinoma cell lines) assessed as reduction in mean cell growth; format: functional; details: Non-small cell lung cancer cell line; procedure, shortened: as §2
HOP-92 [16] = experiment: Antiproliferative activity against human HOP-92 cells assessed as reduction in cell growth; format: functional; procedure, shortened: as §2
HCT-15 [17] = experiment: Antiproliferative activity against human HCT-15 cells assessed as total growth inhibition; format: functional; procedure, shortened: as §2
[18] = tested on: Panel melanoma (Carcinoma cell lines); experiment: Antiproliferative activity against human Panel melanoma (9 Carcinoma cell lines) assessed as reduction in mean cell growth; format: functional; procedure, shortened: as §2
[19] = Antiproliferative activity against human Panel NCI-58 (58 Carcinoma cell lines) assessed as reduction in mean cell growth at 10 uM; format: functional; set-up: scale not given: the % may be the effect or the level left
Procedure, shortened: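 NCI 58-cell-line screen covering leukemia, NSCLC, colon, CNS, melanoma, ovarian, renal, prostate and breast lines. Compounds given once at […] (micromolar per the line). Percent inhibition taken as 100 minus growth percent. Panel line reports the mean over all 58 lines.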

COLO 205 [20] = experiment: Antiproliferative activity against human COLO 205 cells assessed as reduction in cell growth; format: functional; procedure, shortened: as §2
[21] = tested on: Panel renal (Carcinoma cell lines); experiment: Antiproliferative activity against human Panel renal (8 Carcinoma cell lines) assessed as reduction in mean cell growth; format: functional; procedure, shortened: as §2
L132 = experiment: Cytotoxicity against human L132 cells assessed as reduction in cell growth at 31.3 to 100 uM relative to control; format: toxicity, cell-based; set-up: scale not given: the % may be the effect or the level left; details: l132, 100 µM, dose 31.3-100 µM
NCI/ADR-RES [22] = experiment: Antiproliferative activity against human NCI/ADR-RES cells assessed as total growth inhibition; format: functional; procedure, shortened: as §2
COLO 205 [23] = experiment: Antiproliferative activity against human COLO 205 cells assessed as total growth inhibition; format: functional; procedure, shortened: as §2
[24] = tested on: Panel CNS (Carcinoma cell lines); experiment: Antiproliferative activity against human Panel CNS (6 Carcinoma cell lines) assessed as reduction in mean cell growth; format: functional; procedure, shortened: as §2
[25] = molecular target: Tyrosine-protein kinase ABL1 (Homo sapiens) (UniProt P00519); experiment: Inhibition of ABL (unknown origin) at 10 uM using […] as substrate incubated for 40 mins in presence of [gamma33P]ATP by scintillation counting based hotspot kinase assay relative to control
Sequence of Tyrosine-protein kinase ABL1 (Homo sapiens) (P00519 whole entry): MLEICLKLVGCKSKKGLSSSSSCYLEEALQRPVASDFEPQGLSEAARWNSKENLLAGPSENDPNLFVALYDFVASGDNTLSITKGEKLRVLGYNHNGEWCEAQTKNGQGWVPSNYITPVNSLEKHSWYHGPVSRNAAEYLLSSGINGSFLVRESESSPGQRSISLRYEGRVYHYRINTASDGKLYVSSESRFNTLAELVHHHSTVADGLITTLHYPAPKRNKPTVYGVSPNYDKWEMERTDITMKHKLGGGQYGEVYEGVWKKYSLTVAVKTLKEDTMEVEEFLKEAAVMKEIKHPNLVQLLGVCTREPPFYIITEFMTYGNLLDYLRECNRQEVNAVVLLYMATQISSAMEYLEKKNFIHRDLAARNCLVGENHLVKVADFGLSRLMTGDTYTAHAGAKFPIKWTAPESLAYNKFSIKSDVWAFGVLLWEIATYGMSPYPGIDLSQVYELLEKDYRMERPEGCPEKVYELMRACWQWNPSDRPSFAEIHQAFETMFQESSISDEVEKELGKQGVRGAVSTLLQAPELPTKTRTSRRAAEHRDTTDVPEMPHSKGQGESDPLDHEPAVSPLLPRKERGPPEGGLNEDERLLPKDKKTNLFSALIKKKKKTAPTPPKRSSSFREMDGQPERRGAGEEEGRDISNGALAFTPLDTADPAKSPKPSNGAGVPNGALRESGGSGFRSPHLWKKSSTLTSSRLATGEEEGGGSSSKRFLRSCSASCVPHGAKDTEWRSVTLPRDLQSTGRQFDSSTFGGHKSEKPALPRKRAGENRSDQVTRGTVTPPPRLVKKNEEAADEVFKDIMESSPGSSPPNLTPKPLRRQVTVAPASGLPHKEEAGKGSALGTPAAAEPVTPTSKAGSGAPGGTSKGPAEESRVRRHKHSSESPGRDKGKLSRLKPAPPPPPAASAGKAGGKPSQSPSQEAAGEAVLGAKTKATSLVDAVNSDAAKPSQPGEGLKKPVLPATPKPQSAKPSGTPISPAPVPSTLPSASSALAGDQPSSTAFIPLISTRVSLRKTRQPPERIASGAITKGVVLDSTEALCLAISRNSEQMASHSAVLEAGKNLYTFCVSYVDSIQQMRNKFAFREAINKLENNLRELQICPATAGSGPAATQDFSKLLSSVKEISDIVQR

RXF 393 [26] = experiment: Antiproliferative activity against human RXF 393 cells assessed as total growth inhibition; format: functional; procedure, shortened: as §2
PC-3 [27] = experiment: Cytotoxicity against human PC-3 cells; format: functional; procedure, shortened: as §1
MDA-MB-468 [28] = experiment: Cytotoxicity against human MDA-MB-468 cells; format: functional; details: read-out: LC50 (the source's name); procedure, shortened: as §1
HOP-92 [29] = experiment: Cytotoxicity against human HOP-92 cells; format: functional; procedure, shortened: as §1
NCI/ADR-RES [30] = experiment: Antiproliferative activity against human NCI/ADR-RES cells assessed as reduction in cell growth; format: functional; procedure, shortened: as §2
SK-MEL-5 [31] = experiment: Antiproliferative activity against human SK-MEL-5 cells assessed as total growth inhibition; format: functional; procedure, shortened: as §2
[32] = tested on: Panel prostate (Carcinoma cell lines); experiment: Antiproliferative activity against human Panel prostate (2 Carcinoma cell lines) assessed as reduction in mean cell growth; format: functional; procedure, shortened: as §2
SNB-75 [33] = experiment: Antiproliferative activity against human SNB-75 cells assessed as total growth inhibition; format: functional; procedure, shortened: as §2
MDA-MB-468 [34] = experiment: Antiproliferative activity against human MDA-MB-468 cells assessed as total growth inhibition; format: functional; procedure, shortened: as §2
PC-3 [35] = experiment: Antiproliferative activity against human PC-3 cells assessed as total growth inhibition; format: functional; procedure, shortened: as §2
K562 [36] = experiment: Cytotoxicity against human k562 cells; format: functional; details: read-out: LC50 (the source's name); procedure, shortened: as §1
K562 [37] = experiment: Antiproliferative activity against human K562 cells assessed as total growth inhibition; format: functional; procedure, shortened: as §2
[38] = molecular target: RAF proto-oncogene serine/threonine-protein kinase (Homo sapiens, UniProt P04049); experiment: Inhibition of RAF1 (unknown origin) at 10 uM using […] as substrate incubated for 40 mins in presence of [gamma33P]ATP by scintillation counting based hotspot kinase assay relative to control
Sequence of RAF proto-oncogene serine/threonine-protein kinase (P04049 whole entry): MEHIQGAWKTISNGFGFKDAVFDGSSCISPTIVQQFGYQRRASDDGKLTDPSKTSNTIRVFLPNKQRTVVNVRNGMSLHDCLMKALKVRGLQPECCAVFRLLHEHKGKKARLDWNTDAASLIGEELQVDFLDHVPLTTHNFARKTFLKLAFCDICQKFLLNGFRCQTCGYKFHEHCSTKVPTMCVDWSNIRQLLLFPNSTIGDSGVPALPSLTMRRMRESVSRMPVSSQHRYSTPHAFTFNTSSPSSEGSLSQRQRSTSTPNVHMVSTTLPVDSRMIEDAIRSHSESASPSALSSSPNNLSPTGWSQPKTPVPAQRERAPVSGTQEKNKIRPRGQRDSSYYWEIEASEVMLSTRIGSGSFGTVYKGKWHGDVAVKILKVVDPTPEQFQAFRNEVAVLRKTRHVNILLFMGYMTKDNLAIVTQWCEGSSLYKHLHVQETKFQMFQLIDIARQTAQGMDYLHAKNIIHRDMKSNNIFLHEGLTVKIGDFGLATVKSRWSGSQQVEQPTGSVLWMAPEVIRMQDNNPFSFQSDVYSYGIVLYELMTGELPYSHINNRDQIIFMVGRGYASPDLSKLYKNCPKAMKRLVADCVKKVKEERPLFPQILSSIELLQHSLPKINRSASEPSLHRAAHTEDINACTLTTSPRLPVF

[39] = tested on: Panel leukemia (Carcinoma cell lines); experiment: Antiproliferative activity against human Panel leukemia (5 Carcinoma cell lines) assessed as reduction in mean cell growth; format: functional; procedure, shortened: as §2
K562 [40] = experiment: Antiproliferative activity against human K562 cells assessed as reduction in cell growth; format: functional; procedure, shortened: as §2
PC-3 [41] = experiment: Antiproliferative activity against human PC-3 cells assessed as reduction in cell growth; format: functional; procedure, shortened: as §2
[42] = molecular target: Mitogen-activated protein kinase 14 (Homo sapiens) (UniProt Q16539); experiment: Inhibition of MAPK14 (p38 alpha) (unknown origin) at 10 uM using […] as substrate incubated for 40 mins in presence of [gamma33P]ATP by scintillation counting based hotspot kinase assay relative to control
Sequence of Mitogen-activated protein kinase 14 (Homo sapiens) (Q16539 whole entry): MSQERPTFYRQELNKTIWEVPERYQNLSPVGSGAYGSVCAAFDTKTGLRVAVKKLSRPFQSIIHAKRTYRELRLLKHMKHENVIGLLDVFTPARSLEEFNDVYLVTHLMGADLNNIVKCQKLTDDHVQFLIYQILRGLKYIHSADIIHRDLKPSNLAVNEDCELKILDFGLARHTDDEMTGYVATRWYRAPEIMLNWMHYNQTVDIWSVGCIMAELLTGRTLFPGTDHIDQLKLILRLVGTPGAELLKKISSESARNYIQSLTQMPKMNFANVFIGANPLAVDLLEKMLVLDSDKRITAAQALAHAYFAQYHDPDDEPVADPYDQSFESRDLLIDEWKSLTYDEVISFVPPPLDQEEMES

SK-MEL-5 [43] = experiment: Antiproliferative activity against human SK-MEL-5 cells assessed as reduction in cell growth; format: functional; procedure, shortened: as §2
Homo sapiens = species: Homo sapiens; experiment: Inhibition of ABL […] mutant (unknown origin) at 10 uM using […] as substrate incubated for 40 mins in presence of [gamma33P]ATP by scintillation counting based hotspot kinase assay relative to control
COLO 205 [44] = experiment: Cytotoxicity against human COLO 205 cells; format: functional; procedure, shortened: as §1
[45] = tested on: Panel ovarian (Carcinoma cell lines); experiment: Antiproliferative activity against human Panel ovarian (7 Carcinoma cell lines) assessed as reduction in mean cell growth; format: functional; procedure, shortened: as §2
SNB-75 [46] = experiment: Cytotoxicity against human SNB-75 cells; format: functional; details: read-out: LC50 (the source's name); procedure, shortened: as §1

SMILES: O=C(NCCCNc1cc(-c2cn(-c3ccccc3)nc2-c2cccc(O)c2)ccn1)c1ccc(F)cc1
- CC50 (HCT-15 [1]): 8.09 µM
- GI50 [2]: 2.16 µM
- inhibition [3]: 22.5%
- GI50 (HCT-15 [4]): 1.77 µM
- TGI (HOP-92 [5]): 3.28 µM
- GI50 (SNB-75 [6]): 5.19 µM
- GI50 [7]: 1.89 µM
- LC50 (RXF 393 [8]): 5.99 µM
- LC50 (NCI/ADR-RES [9]): 29.7 µM
- inhibition [10]: 15.7%
- inhibition [11]: 40.1%
- GI50 (RXF 393 [12]): 1.63 µM
- LC50 (SK-MEL-5 [13]): 5.72 µM
- GI50 (MDA-MB-468 [14]): 1.59 µM
- GI50 [15]: 3.12 µM
- GI50 (HOP-92 [16]): 2.13 µM
- TGI (HCT-15 [17]): 3.71 µM
- GI50 [18]: 1.91 µM
- Activity [19]: >80%
- GI50 (COLO 205 [20]): 1.6 µM
- GI50 [21]: 2.84 µM
- Activity (L132): 50%
- TGI (NCI/ADR-RES [22]): 5.82 µM
- TGI (COLO 205 [23]): 3.78 µM
- GI50 [24]: 3.29 µM
- inhibition [25]: 16.1%
- TGI (RXF 393 [26]): 3.03 µM
- LC50 (PC-3 [27]): 44.3 µM
- CC50 (MDA-MB-468 [28]): 6.92 µM
- LC50 (HOP-92 [29]): 7.38 µM
- GI50 (NCI/ADR-RES [30]): 2.2 µM
- TGI (SK-MEL-5 [31]): 3.15 µM
- GI50 [32]: 3.72 µM
- TGI (SNB-75 [33]): 12.5 µM
- TGI (MDA-MB-468 [34]): 3.43 µM
- TGI (PC-3 [35]): 5.24 µM
- CC50 (K562 [36]): 100 µM
- TGI (K562 [37]): 4.83 µM
- inhibition [38]: 36.4%
- GI50 [39]: 1.98 µM
- GI50 (K562 [40]): 1.93 µM
- GI50 (PC-3 [41]): 2.81 µM
- inhibition [42]: 66.6%
- GI50 (SK-MEL-5 [43]): 1.61 µM
- inhibition (Homo sapiens): 14.6%
- LC50 (lethal concentration 50%) (COLO 205 [44]): 7.6 µM
- GI50 [45]: 3.46 µM
- CC50 (SNB-75 [46]): 74 µM
